Read-outs that look alike come from different tables or passages of the source.
Legend:
[1] = cited from earlier work
DU-145 prostate cells = conditions: cited from earlier work
PC-3 cells = conditions: cited from earlier work
[2] = Determination of log P values; format: physicochemical; conditions: n-octanol/water 3 mL:3 mL, 100 µL radiotracer, gamma counter, triplicate samples
How it was run: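 Radiotracer (100 µL; 99mTc labeling by stannous-tartrate exchange at 100°C, 20 min) was added to equal volumes (3 mL each) of n-octanol and water, stirred vigorously and centrifuged. Triplicate samples from each phase were gamma-counted to give the partition ratio and log P.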

[3] = tested on: PC-3 human prostate carcinoma cells; assay: In vitro cell binding assay with increasing cold conjugate; format: cell-based; conditions: 120 min
How it was run: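 PC3 androgen-independent cells were grown in RPMI 1640 with 10% (v/v) fetal calf serum at 37°C, 5% CO2, harvested near confluency by trypsinization, and seeded at 10^6 cells/well 24 h before assay. Wells received 90 pM 99mTc-labeled peptide with increasing cold conjugate (1 nM to 18 nM) and were incubated 120 min. Cell-associated radioactivity was gamma-counted.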

[4] = Biodistribution in healthy Swiss mice; format: in vivo; conditions: i.v. 0.1 mL/18.5 MBq, mean ± SD n = 6
How it was run: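 Male Swiss albino mice (20 - 25 g) received 99mTc-labeled conjugate by tail vein (0.1 mL/18.5 MBq). Six mice per time point were killed by cervical dislocation at 5, 30, 90 and 240 min. Organs were excised, weighed and counted on a NaI(Tl) gamma counter; stomach and intestine were counted after removing luminal contents. %ID/g was calculated using injected-dose activity as standard; mean ± SD.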

PC-3 tumors [5] = assay: Biodistribution in Nude mice bearing PC-3 tumors; format: in vivo; conditions: for Blood uptake / Bone uptake / Heart uptake / Lung uptake / Muscle uptake / Spleen uptake / Stomach uptake / Tumor uptake: mean ± SD n = 6
How it was run: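 Athymic male nude mice (16 - 20 g) received 5.0×10^6 PC3 cells subcutaneously in the upper back; tumors grew 2–3 weeks to about 1 cm diameter. 99mTc-labeled conjugate was given by tail vein and biodistribution evaluated at 30 and 90 min post-injection; blocking groups were coinjected with excess cold conjugate. Organs were excised, weighed and gamma-counted; %ID/g was computed against injected-dose activity; mean ± SD, n = 6.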

PC-3 tumors [6] = format: in vivo; conditions: PC-3 tumor-bearing mice

In the case of FRPNRAQDYNTN [DUP-1], the serum stability [1] is given as “serum-instable”, the “binding to DU-145 prostate cells” value (DU-145 prostate cells) is given as “high affinity” and the “binding to PC-3 cells” value (PC-3 cells) is given as “high affinity”.

For “FRPNRAQDYNTNK-SAMA-G-G-G-Ahx-NH2 [99mTc-SAMA-G3-Ahx-DUP-1]”, the partition ratio [2] was 0.00389, the “Radioactivity associated with PC3 tumor cells (binding)” value ([3]; 90 pM 99mTc-labeled peptide, no cold peptide, 37°C) was roughly 1.97% and the “decrease of binding with cold peptide” value ([3]; cold conjugate increased 0 to 18 nM, 90 pM tracer) was 63%. The Blood uptake ([4]; 5 min) was 1.21±0.02 %ID/g, the Bone uptake ([4]; 5 min) was 0.84±0.17 %ID/g and the Heart uptake ([4]; 5 min) was 0.82±0.14 %ID/g. The Kidney uptake ([4]; 5 min) was 22.62±2.03 %ID/g, the Liver uptake ([4]; 5 min) was 12.31±2.19 %ID/g and the Lung uptake ([4]; 5 min) was 1.48±0.23 %ID/g. It also gave a Muscle uptake ([4]; 5 min) of 0.77±0.06 %ID/g, a Pancreas uptake ([4]; 5 min) of 1.44±0.33 %ID/g and a Spleen uptake ([4]; 5 min) of 1.37±0.18 %ID/g. It also gave a Blood uptake ([4]; 30 min) of 0.43±0.06 %ID/g, a Bone uptake ([4]; 30 min) of 0.20±0.01 %ID/g and a Heart uptake ([4]; 30 min) of 0.24±0.07 %ID/g. It also gave a Kidney uptake ([4]; 30 min) of 21.06±0.41 %ID/g, a Liver uptake ([4]; 30 min) of 8.58±1.75 %ID/g and a Lung uptake ([4]; 30 min) of 0.73±0.16 %ID/g. For the same substance, the Muscle uptake ([4]; 30 min) was 0.14±0.04 %ID/g, the Pancreas uptake ([4]; 30 min) was 0.18±0.11 %ID/g and the Spleen uptake ([4]; 30 min) was 0.28±0.07 %ID/g. For the same substance, the Blood uptake ([4]; 90 min) was 0.08±0.01 %ID/g, the Bone uptake ([4]; 90 min) was 0.05±0.02 %ID/g and the Heart uptake ([4]; 90 min) was 0.04±0.01 %ID/g. The Kidney uptake ([4]; 90 min) was 7.28±2.07 %ID/g, the Liver uptake ([4]; 90 min) was 1.57±0.57 %ID/g and the Lung uptake ([4]; 90 min) was 0.15±0.037 %ID/g. For the same substance, the Muscle uptake ([4]; 90 min) was 0.51±0.01 %ID/g, the Pancreas uptake ([4]; 90 min) was 0.05±0.01 %ID/g and the Spleen uptake ([4]; 90 min) was 0.09±0.03 %ID/g. For the same substance, the Blood uptake ([4]; 240 min) was 0.05±0.01 %ID/g, the Bone uptake ([4]; 240 min) was 0.05±0.01 %ID/g and the Heart uptake ([4]; 240 min) was 0.03±0.02 %ID/g. For the same substance, the Kidney uptake ([4]; 240 min) was 3.22±0.43 %ID/g, the Liver uptake ([4]; 240 min) was 1.53±0.64 %ID/g and the Lung uptake ([4]; 240 min) was 0.13±0.07 %ID/g. The Muscle uptake ([4]; 240 min) was 0.17±0.07 %ID/g, the Pancreas uptake ([4]; 240 min) was 0.04±0.01 %ID/g and the Spleen uptake ([4]; 240 min) was 0.07±0.02 %ID/g. For the same substance, the “Uptake ratio Tumor/blood” value (PC-3 tumors [5]; 30 min post-injection) was 1.23, the “Uptake ratio Tumor/muscle” value (PC-3 tumors [5]; 30 min post-injection) was 3.15 and the Blood uptake (PC-3 tumors [5]; 30 min post-injection) was 0.69±0.14 %ID/g. It also gave a Bone uptake (PC-3 tumors [5]; 30 min post-injection) of 0.31±0.08 %ID/g, a Heart uptake (PC-3 tumors [5]; 30 min post-injection) of 0.41±0.02 %ID/g and a Lung uptake (PC-3 tumors [5]; 30 min post-injection) of 1.24±0.43 %ID/g. For the same substance, the Muscle uptake (PC-3 tumors [5]; 30 min post-injection) was 0.27±0.27 %ID/g, the Spleen uptake (PC-3 tumors [5]; 30 min post-injection) was 0.56±0.13 %ID/g and the Stomach uptake (PC-3 tumors [5]; 30 min post-injection) was 1.05±0.07 %ID/g. The Tumor uptake (PC-3 tumors [5]; 30 min post-injection) was 0.85±0.19 %ID/g, the “Uptake ratio Tumor/blood” value (PC-3 tumors [5]; 90 min post-injection) was 1.78 and the “Uptake ratio Tumor/muscle” value (PC-3 tumors [5]; 90 min post-injection) was 1.32. The Blood uptake (PC-3 tumors [5]; 90 min post-injection) was 0.23±0.06 %ID/g, the Bone uptake (PC-3 tumors [5]; 90 min post-injection) was 0.30±0.05 %ID/g and the Heart uptake (PC-3 tumors [5]; 90 min post-injection) was 0.10±0.10 %ID/g. For the same substance, the Lung uptake (PC-3 tumors [5]; 90 min post-injection) was 0.34±0.27 %ID/g, the Muscle uptake (PC-3 tumors [5]; 90 min post-injection) was 0.31±0.11 %ID/g and the Spleen uptake (PC-3 tumors [5]; 90 min post-injection) was 0.54±0.19 %ID/g. The Stomach uptake (PC-3 tumors [5]; 90 min post-injection) was 0.72±0.27 %ID/g, the Tumor uptake (PC-3 tumors [5]; 90 min post-injection) was 0.41±0.11 %ID/g and the “cold conjugate-blocked tumor uptake” value (PC-3 tumors [6]; 30 min post-injection) was 82%. The “cold conjugate-blocked tumor uptake” value (PC-3 tumors [6]; 90 min post-injection) was 83%.
